Calls of active or inactive are those of the source. The rule behind the calls is not given here.
Assays:
[1] = target: T1, Fatty-acid amide hydrolase 1 (Rattus norvegicus, UniProt P97612); experiment: Inhibition of rat FAAH preincubated for 20 mins
T1 sequence (P97612 whole entry): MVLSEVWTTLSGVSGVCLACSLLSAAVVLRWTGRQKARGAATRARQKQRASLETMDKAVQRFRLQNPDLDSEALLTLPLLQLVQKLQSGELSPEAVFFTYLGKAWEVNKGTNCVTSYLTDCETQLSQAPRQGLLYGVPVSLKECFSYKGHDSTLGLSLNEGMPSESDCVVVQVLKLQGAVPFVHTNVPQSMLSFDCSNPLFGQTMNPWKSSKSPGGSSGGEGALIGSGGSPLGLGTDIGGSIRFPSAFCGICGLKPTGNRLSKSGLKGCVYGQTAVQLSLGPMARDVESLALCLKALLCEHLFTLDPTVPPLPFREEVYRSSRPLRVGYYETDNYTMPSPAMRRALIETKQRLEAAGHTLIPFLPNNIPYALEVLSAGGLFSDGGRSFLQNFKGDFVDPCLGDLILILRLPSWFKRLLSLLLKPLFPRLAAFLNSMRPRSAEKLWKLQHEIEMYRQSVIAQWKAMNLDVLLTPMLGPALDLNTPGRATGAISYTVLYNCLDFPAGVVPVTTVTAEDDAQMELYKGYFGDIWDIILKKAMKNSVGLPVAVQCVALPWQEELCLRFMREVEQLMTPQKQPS

[2] = test system: Rattus norvegicus; experiment: Ex vivo inhibition of FAAH in rat brain assessed as recovered enzyme activity at 20 mg/kg, ip after 24 hrs relative to control; assay type: functional; design: scale not given: the % may be the effect or the level left; conditions: route intraperitoneal
Outline: (§1)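 Rats dosed once at 20 mg/kg i.p.; brains removed at time points up to 24 h and FAAH activity measured ex vivo, expressed relative to untreated animals.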

[3] = test system: Rattus norvegicus; experiment: Volume of distribution in rat at 10 mg/kg, po; assay type: ADME, organism-based; design: dose 10 mg/kg, route oral; conditions: in vivo
[4] = test system: Rattus norvegicus; experiment: Volume of distribution in rat at 10 mg/kg, ip; assay type: ADME, organism-based; design: dose 10 mg/kg, route intraperitoneal; conditions: in vivo
[5] = Oral bioavailability in rat at 10 mg/kg; assay type: ADME, organism-based; conditions: in vivo
[6] = Cmax in rat brain at 20 mg/kg, ip; assay type: ADME, organism-based; design: dose 20 mg/kg, route intraperitoneal
[7] = Blood-brain barrier coefficient in rat assessed as log of ratio of brain AUC to plasma AUC at 20 mg/kg, ip; assay type: ADME, organism-based; design: dose 20 mg/kg, route intraperitoneal
[8] = Volume of distribution in rat at 1 mg/kg, iv; assay type: ADME, organism-based; design: dose 1 mg/kg, route intravenous; conditions: in vivo
[9] = test system: Rattus norvegicus; experiment: Increase in anandamide levels in rat brain at 20 mg/kg, ip; assay type: functional, organism-based; design: dose 20 mg/kg
Outline: (§2)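 Rats dosed at 20 mg/kg i.p.; anandamide levels measured in brain tissue at 4 h post dose, compared with control.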

[10] = species: Rattus norvegicus; experiment: Inhibition of rat liver esterase assessed as ester (4-nitrophenyl-acetate) hydrolysis at 10 uM after 30 mins
Outline: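 Rat liver microsomes; carboxylesterase activity read as change in rate of 4-nitrophenyl-acetate hydrolysis; compound at 10 with 30 min preincubation; DMSO vehicle control; % relative activity.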

[11] = Cmax in rat at 10 mg/kg, po; assay type: ADME, organism-based; design: dose 10 mg/kg, route oral; conditions: in vivo
[12] = Mean retention time in rat at 1 mg/kg, iv; assay type: ADME, organism-based; design: dose 1 mg/kg, route intravenous; conditions: in vivo
[13] = Half life in rat plasma at 10 mg/kg, po; assay type: ADME, organism-based; design: dose 10 mg/kg, route oral
[14] = Tmax in rat at 10 mg/kg, ip; assay type: ADME, organism-based; design: dose 10 mg/kg, route intraperitoneal; conditions: in vivo
[15] = Cmax in rat plasma at 20 mg/kg, ip; assay type: ADME, organism-based; design: dose 20 mg/kg, route intraperitoneal
[16] = Bioavailability in rat at 10 mg/kg, ip; assay type: ADME, organism-based; conditions: in vivo
[17] = Mean retention time in rat at 10 mg/kg, po; assay type: ADME, organism-based; design: dose 10 mg/kg, route oral; conditions: in vivo
[18] = test system: Rattus norvegicus; experiment: Increase in anandamide levels in rat brain at 20 mg/kg, ip after 4 hrs relative to control; assay type: functional; conditions: route intraperitoneal; outline: as §2
[19] = test system: Rattus norvegicus; experiment: Ex vivo inhibition of FAAH in rat brain at 20 mg/kg, ip; assay type: functional, organism-based; design: dose 20 mg/kg; outline: as §1
[20] = Tmax in rat plasma at 20 mg/kg, ip; assay type: ADME, organism-based; design: dose 20 mg/kg, route intraperitoneal
[21] = Half life in rat plasma at 1 mg/kg, iv; assay type: ADME, organism-based; design: dose 1 mg/kg, route intravenous
[22] = target: T2, Fatty-acid amide hydrolase 1 (Rattus norvegicus) (UniProt P97612); experiment: Inhibition of rat FAAH assessed as recovery of enzyme activity at IC80 concentration after 18 hrs at 4 degC by dialysis
T2 sequence (whole entry): T1 sequence (P97612 whole entry)

[23] = Half life in rat plasma at 10 mg/kg, ip; assay type: ADME, organism-based; design: dose 10 mg/kg, route intraperitoneal
[24] = Clearance in rat at 10 mg/kg, ip; assay type: ADME, organism-based; design: dose 10 mg/kg, route intraperitoneal; conditions: in vivo
[25] = Cmax in rat at 10 mg/kg, ip; assay type: ADME, organism-based; design: dose 10 mg/kg, route intraperitoneal; conditions: in vivo
[26] = Clearance in rat at 1 mg/kg, iv; assay type: ADME, organism-based; design: dose 1 mg/kg, route intravenous; conditions: in vivo
[27] = Tmax in rat brain at 20 mg/kg, ip; assay type: ADME, organism-based; design: dose 20 mg/kg, route intraperitoneal
[28] = Clearance in rat at 10 mg/kg, po; assay type: ADME, organism-based; design: dose 10 mg/kg, route oral; conditions: in vivo
[29] = Tmax in rat at 10 mg/kg, po; assay type: ADME, organism-based; design: dose 10 mg/kg, route oral; conditions: in vivo
[30] = Cmax in rat at 1 mg/kg, iv; assay type: ADME, organism-based; design: dose 1 mg/kg, route intravenous; conditions: in vivo
[31] = Mean retention time in rat at 10 mg/kg, ip; assay type: ADME, organism-based; design: dose 10 mg/kg, route intraperitoneal; conditions: in vivo
[32] = target: T2, Fatty-acid amide hydrolase 1 (Rattus norvegicus); experiment: Inhibition of rat FAAH assessed as recovery of enzyme activity at IC80 concentration after 18 hrs at 22 degC by dialysis

O=C(Nc1ccccc1)N1CCN(c2nc(-c3ccccc3)ns2)CC1
IC50 [1]: 34 nM
Activity [2]: 25%
Vd [3]: 45 L
Vd [4]: 4.6 L
bioavailability [5]: 5%
Cmax [6]: 6.04 µM
Kp [7]: 0.042
Vd [8]: 0.57 L
Activity [9]: Active
Activity [10]: inactive
Cmax [11]: 0.301 µM
MRT [12]: 0.817 h
half-life [13]: 4.4 h
Tmax [14]: 0.583 h
Cmax [15]: 26.9 µM
bioavailability [16]: 20%
MRT [17]: 6.37 h
fold change (FC) [18]: 1.4
Activity [19]: Active
Tmax [20]: 0.75 h
half-life [21]: 0.567 h
Activity [22]: Active
half-life [23]: 1.57 h
CL/F [24]: 32 mL/min
Cmax [25]: 1.58 µM
clearance [26]: 6 mL/min
Tmax [27]: 2 h
CL/F [28]: 116 mL/min
Tmax [29]: 1.83 h
Cmax [30]: 3.06 µM
MRT [31]: 2.25 h
Activity [32]: inactive

Reference: ChEMBL document CHEMBL1139400, “Thiadiazolopiperazinyl ureas as inhibitors of fatty acid amide hydrolase” (Bioorg Med Chem Lett, 2008)
